# Source: PubChem
# Only some compounds are listed: those with a hit (about 3.8% of all), similar ones and a draw of the others.
# MrgX1 antag: human MrgX1 receptor antagonism, primary screen. Q96LB2. MRGX1-HEK293 calcium flux, Fluo-4, BAM8-22 antagonism; active compounds read low. B-score at 10 µM. 310,000 compounds, 1.3% hits. AID 588676;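 active = calcium-response B-score plate-corrected more than 3 library SD below zero, starting fluorescence within 5 deviations, no agonist response on first addition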;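 also: peak minus trough fluorescence over baseline after final BAM8-22 challenge near maximal dose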
# Target sequence (Q96LB2 whole entry, looked up): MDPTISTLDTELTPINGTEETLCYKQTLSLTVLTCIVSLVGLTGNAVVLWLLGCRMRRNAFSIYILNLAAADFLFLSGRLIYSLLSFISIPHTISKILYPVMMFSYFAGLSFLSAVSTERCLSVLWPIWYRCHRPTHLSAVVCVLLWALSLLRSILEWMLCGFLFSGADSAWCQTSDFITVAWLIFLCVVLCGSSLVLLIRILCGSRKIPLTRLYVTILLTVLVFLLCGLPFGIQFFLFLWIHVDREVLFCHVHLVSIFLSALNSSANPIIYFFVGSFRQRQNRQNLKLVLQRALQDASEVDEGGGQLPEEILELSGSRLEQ
# MrgX1 allo act: allosterically activates human MrgX1 receptor signaling. Q96LB2. MrgX1-HEK293, Fluo-4 calcium flux, FDSS; active compounds read high. B-score at 10 µM. 310,000 compounds, 0.63% hits. AID 588675;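 active = plate-corrected calcium response at least 3 library SD above typical, normal starting fluorescence, not activating the receptor alone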;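 also: compound read alongside a low EC10 to EC30 dose of BAM8-22 agonist; peak minus trough fluorescence over baseline measured at the second addition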
# Hep lipid drop: hepatic lipid droplet formation modulation. AML12 mouse hepatocytes, oleate lipid droplets, BODIPY imaging. inhibition, % at 6.5 µM. 240,000 compounds, 0.4% hits. AID 1656;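 active = lipid droplet intensity inhibited by at least 50%, with more than 500 cells counted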
#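 Test system: AML12 mouse liver cells; schedule: overnight exposure; technique: high-content imaging of BODIPY-stained droplets and DAPI nuclei; read-out: % inhibition of corrected integrated BODIPY droplet signal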
# RGS4 act: potentiators or activators of RGS4. AID 463111. B-score at 10 µM. HEK293 M3R/inducible RGS4, carbachol calcium flux Fluo4; active compounds read low. 310,000 compounds, 0.92% hits;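 active = B-score of the integrated calcium signal more than 4 SD below the library mean, with starting fluorescence not abnormally high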;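 also: negative B-score means reduced calcium response which marks RGS4 activation or potentiation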
#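 Also added: carbachol at ECmax as muscarinic agonist stimulus; Assay system: HEK293 cells with stable M3R and inducible RGS4; Timing: overnight RGS4 induction, 30 min dye load 37 °C, 20 min compound RT; Measured by: Fluo4-AM (2 µM) calcium-flux fluorescence, kinetic read.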
# MrgX1 agonist: agonists of human MrgX1 receptor | 310,000 compounds, 0.44% hits | B-score at 10 µM | MrgX1-HEK293 cells, Fluo-4 calcium fluorescence, agonist mode; active compounds read high;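 active = calcium response B-score plate-corrected fluorescence ratio at least 3 library SD, with starting fluorescence B-score inside 5 SD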
#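 Test system: HEK293 cells stably expressing human MrgX1 receptor; amount: 15,000 cells per well; doses: compound delivered in addition one of three; times: overnight plating before 1 h dye loading; detection: Fluo-4 NW calcium-flux fluorescence, kinetic read; read-out basis: B-scored fluorescence response ratio; controls: positive and negative controls per plate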
# RGS4 inh: human RGS4 inhibition; P49798; 310,000 compounds, 0.45% hits; B-score at 10 µM; HEK293 M3R/RGS4 inducible, Fluo-4 calcium flux; active compounds read high; triggered by carbachol at its EC20; AID 463165;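 active = B-score, a plate-corrected calcium signal, over three deviations above library mean, with baseline fluorescence within five deviations of library mean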;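 also: RGS4 expression induced by doxycycline in cells with stable M3 receptor; B-score is computed from the integrated fluorescence ratio over baseline after carbachol; higher B-score means a larger calcium signal and so more RGS4 inhibition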
# Target sequence (P49798 whole entry, looked up): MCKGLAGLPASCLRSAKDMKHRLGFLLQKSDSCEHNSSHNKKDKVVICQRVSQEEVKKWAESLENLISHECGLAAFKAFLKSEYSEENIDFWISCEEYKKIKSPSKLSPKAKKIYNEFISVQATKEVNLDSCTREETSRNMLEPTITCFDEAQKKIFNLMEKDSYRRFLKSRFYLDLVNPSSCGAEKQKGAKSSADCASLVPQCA
# RGS4 block valid: validation of RGS4 inhibitors; shares compounds with RGS4 inh; HEK293 M3R/RGS4, carbachol calcium Fluo-4 fluorescence; carbachol added at its EC20; 0 = buffer wells, 100 = carbachol control; calcium response, % at 10 µM; 1,700 compounds, 65% hits;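 active = duplicate-averaged calcium response above the buffer-only control mean plus 5 SD of those controls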;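 also: integrated fluorescence ratio F max minus min over baseline F0; higher response in RGS4-induced cells means RGS4 inhibition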
# RGS4 uninduced: counter-screen for RGS4 inhibitors: effect in non-induced cells. AID 493000. HEK293 M3R non-induced, carbachol calcium Fluo-4; submaximal (EC20) carbachol stimulus; buffer wells 0%, carbachol control wells 100%. activity (percent), % at 10 µM. shares compounds with RGS4 inh. 1,900 compounds, 20% hits; call rule not given here;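 also: RGS4 induction absent so cells express M3R without RGS4; higher means more calcium signal and flags a non-specific hit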
# RGS4 inh ctr2: signal in non-induced cells without carbachol, RGS4 inhibitor counter-screen | shares compounds with RGS4 inh | HEK293 M3R/RGS4 non-induced, Fluo-4 calcium, no carbachol; normalised: buffer wells 0%, carbachol wells 100% | calcium response (agonist-mode artifact), % at 10 µM | 1,900 compounds, 22% hits | AID 493001;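 active = duplicate-averaged calcium rise in uninduced cells above buffer wells' mean plus 5 SD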
# Starred values were filed as active, the others as inactive; i = inactive; · = no result shown.
SMILES,MrgX1 antag,MrgX1 allo act,Hep lipid drop,RGS4 act,MrgX1 agonist,RGS4 inh,RGS4 block valid,RGS4 uninduced,RGS4 inh ctr2
COc1ccc2nc(C)cc(SCC(=O)N/N=C/c3cccc4ccccc34)c2c1,i,i,13,i,i,i,·,·,·
O=C(CC1C(=O)NCCN1C(=O)Nc1ccccc1)Nc1cc(Cl)cc(Cl)c1 (stereo not drawn),i,i,0,i,i,6.1*,23%*,i,i
C[C@@H]1C=CC(=O)O[C@@H]1c1ccc(Cl)cc1,i,i,0,i,i,i,·,·,·
Cc1c(C)[n+](=O)c(-c2ccc(Br)cc2)c(C)n1[O-],i,i,25,i,i,i,·,·,·
COc1ccc(OCC(O)Cn2cnc(-c3ccc(Br)cc3)c2)cc1 (stereo not drawn),i,i,-4,i,i,i,·,·,·
O=C1Cc2cc([N+](=O)[O-])ccc2N1c1c(Cl)cccc1Cl,i,i,19,i,i,i,·,·,·
O=C1NC(c2ccccc2)=C(c2nc3ccccc3s2)C(c2ccc(O)cc2)N1 (stereo not drawn),i,i,-2,i,i,8.6*,8.5%*,i,8.0%*
CCOC(=O)c1cc2c(=O)n3cccc(C)c3nc2n(Cc2ccco2)c1=NC(=O)c1cccnc1,·,·,2,·,·,·,·,·,·
O=C(/C=C/c1ccc(O)c(O)c1)c1ccc(S(=O)(=O)N2CCCCCC2)cc1,i,i,4,i,i,16*,23%*,44%*,i
CCCNS(=O)(=O)c1cc2c3c(c1)CCN3C(=O)CC2,i,i,4,i,i,i,·,·,·
COC(=O)/C=c1\sc2ncnn2c1=O,i,i,4,i,i,11*,i,i,i
CCn1c(=O)cc(C(=O)OC)sc1=Nc1ccc(F)c(F)c1,i,i,·,i,i,13*,56%*,80%*,i
O=C(O)c1ccc(CSc2nc3ccc(N4C(=O)C5C6C=CC(C6)C5C4=O)cc3s2)cc1 (stereo not drawn),i,i,8,i,i,i,·,·,·
CCCCCOc1ccc(C(=O)CCC(=O)Nc2ccc(NC(C)=O)cc2)cc1,i,i,-30,i,i,i,·,·,·
Cc1cccc(-n2c3nc(=O)[nH]c(=O)c-3cc3c(C)nn(-c4ccccc4)c32)c1C,i,i,-9,i,i,7*,i,i,i
O=C(/C=C/c1ccc(Cl)cc1)c1ccc([N+](=O)[O-])o1,i,i,·,i,i,7.9*,8.5%*,i,i
CCN1CN(Cc2ccco2)CNC1=S,i,i,30,i,i,i,·,·,·
CCCC(=O)OCCNc1cc(Sc2nccn2C)c2nonc2c1[N+](=O)[O-],i,i,-8,i,i,13*,59%*,i,i
COCCNC(=S)N(CCO)Cc1cc2cc3c(cc2[nH]c1=O)OCO3,i,i,0,i,i,i,i,i,i
OCC1OC(n2cnc3c(NCCc4ccccc4)ncnc32)C(O)C1O (stereo not drawn),i,i,·,i,i,6.4*,29%*,68%*,i
Cc1c(Br)ccc(NC(=O)c2ccccc2[N+](=O)[O-])c1C,i,i,9,i,i,i,·,·,·
CCc1ccc(-c2cc(C(=O)N/N=C/c3c[nH]c4ccccc34)[nH]n2)cc1,i,i,2,i,i,4.9*,i,i,i
Cc1sc2nc3ccc(NCc4ccco4)nn3c(=O)c2c1C,i,i,·,i,i,8.3*,i,i,16%*
COC(=O)c1ccc(NC(=S)NC(=O)c2cc(-c3ccccc3)nc3ccccc23)cc1,i,i,2,i,i,i,·,·,·
OC(CC#CCN1CCCC1)(c1ccccc1)c1ccccc1,i,i,4,i,i,i,·,·,·
SMILES,MrgX1 antag,MrgX1 allo act,Hep lipid drop,RGS4 act,MrgX1 agonist,RGS4 inh,RGS4 block valid,RGS4 uninduced,RGS4 inh ctr2
Cc1cc(O)ccc1N=Cc1c(C(F)(F)F)[nH][nH]c1=O,i,i,16,i,i,6.8*,18%*,i,21%*
COc1ccc(/C=C\C(=O)c2c(O)ccc3c(C)cc(=O)oc23)cc1OC,i,i,-4,i,i,6.7*,8.0%*,i,i
Cc1coc2cc3oc(=O)c(Cc4ccccc4)c(C)c3cc12,i,i,-12,i,i,i,·,·,·
CCOC(=O)Nc1ccc(=O)n(Cc2c(Cl)cccc2Cl)c1,i,i,·,i,i,7.7*,36%*,28%*,i
Cc1cc(C)c2sc(NNC(=O)c3ccc(S(=O)(=O)N4CCc5ccccc5C4)cc3)nc2c1,i,i,-54,i,i,i,·,i,i
O=C1/C(=C\c2cccc(O)c2)SC(=S)N1Cc1ccccc1,i,i,-3,i,i,i,i,i,i
Cc1ccc(CNc2ccccc2C(=O)O)s1,i,i,-3,i,i,i,·,·,·
COc1ccc2c(c1OC)C(=O)OC2C1c2c(cc3c(c2OC)OCO3)CCN1C (stereo not drawn),i,i,-13,i,i,i,·,·,·
COc1ccc(CNn2c(-c3ccccc3F)nc3ccccc3c2=O)cc1OC,i,i,-15,i,i,i,·,·,·
CSc1ccc(/C=C/C(=O)c2c(O)cc(C)oc2=O)cc1,i,i,0,i,i,6.1*,24%*,i,7.5%*
CCc1ccc2c(c1)c(N=NC1=NC(=O)CS1)c(O)n2C,i,i,·,i,i,i,·,i,i
